In ChEMBL document CHEMBL3112443, “Development of new LXR modulators that regulate LXR target genes and reduce lipogenesis in human cell models” (Eur J Med Chem, 2014):
Calls of active or inactive are those of the source. The calls are words filed in the database; no cut-off is given here.

Experiments:
[1] = target: T1, Liver X receptor (Homo sapiens) (UniProt Q13133+P55055); assay: Modulation of LXR in human myotubes assessed as increase of D-[14C(U)]deoxy-D-glucose uptake at 1 to 50 uM after 4 days by scintillation counting; type: protein assay
How it was run: (§1)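 Primary myotubes, 7 days differentiated, treated 4 days with compounds in 0.1% DMSO. Then given D-[14C(U)]deoxy-D-glucose (100 mM as printed) for 4 h. Washed twice with ice-cold PBS, lysed in 0.1 M NaOH and counted by liquid scintillation. Uptake normalized to protein; mean ± SEM of separate experiments, at least 3 parallels each.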

[2] = target: T1, Liver X receptor (Homo sapiens); assay: Modulation of LXR in human myotubes assessed as decrease of T0901317-induced FAS mRNA expression at 10 uM after 4 days by qPCR analysis
How it was run: (§2)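 Cells given 1 mM T0901317 (so in the source) together with […] test compound; DMSO 0.1% vehicle. Myotubes treated 4 days, HepG2 24 h. Total RNA reverse-transcribed with hexamer primers, then SYBR Green qPCR. Expression normalized to 36B4 and given as fold change vs DMSO control, mean ± SEM, n = 3–11 separate experiments, at least 3 parallels each.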

[3] = target: T1, Liver X receptor (Homo sapiens); assay: Modulation of LXR in human myotubes assessed as decrease of T0901317-induced ABCA1 mRNA expression at 10 uM after 4 days by qPCR analysis; how it was run: as §2
[4] = target: T1, Liver X receptor (Homo sapiens); assay: Modulation of LXR in human myotubes assessed as decrease of T0901317-induced SCD1 mRNA expression at 10 uM after 4 days by qPCR analysis; how it was run: as §2
[5] = target: T1, Liver X receptor (Homo sapiens); assay: Modulation of LXR in human HepG2 cells assessed as decrease of T0901317-induced FAS mRNA expression at 10 uM after 4 days by qPCR analysis; type: cell-based
[6] = target: T1, Liver X receptor (Homo sapiens); assay: Modulation of LXR in human myotubes assessed as increase of T0901317-induced lipogenesis using [1-14C]acetate at 1 uM after 4 days by scintillation counting; type: protein assay
How it was run: (§3)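 Primary myotubes from satellite cells of 6 healthy donors, used after 7 days of differentiation. Treated 4 days with compounds ± T0901317 in 0.1% DMSO, then labelled 24 h with [1-14C]acetate (100 mM as printed). Lysed in NaOH; total lipids isolated by hydrophobic filtration and scintillation-counted. Normalized to protein; fold vs control, mean ± SEM, n = 3–6; dose–response n = 6.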

[7] = target: T1, Liver X receptor (Homo sapiens); assay: Modulation of LXR in human HepG2 cells assessed as decrease of T0901317-induced ABCA1 mRNA expression at 10 uM after 4 days by qPCR analysis; type: cell-based
[8] = target: T1, Liver X receptor (Homo sapiens); assay: Modulation of LXR in human HepG2 cells assessed as decrease of T0901317-induced SCD1 mRNA expression at 10 uM after 4 days by qPCR analysis; type: cell-based
[9] = target: T1, Liver X receptor (Homo sapiens); assay: Modulation of LXR in human myotubes assessed as increase of D-[14C(U)]deoxy-D-glucose uptake at 50 uM after 4 days by scintillation counting; type: protein assay; how it was run: as §1
[10] = target: T1, Liver X receptor (Homo sapiens); assay: Modulation of LXR in human HepG2 cells assessed as reduction of T0901317-induced lipogenesis using [1-14C]acetate at 1 uM after 4 days by scintillation counting; type: cell-based
[11] = target: T1, Liver X receptor (Homo sapiens); assay: Modulation of LXR in human myotubes assessed as increase of D-[14C(U)]deoxy-D-glucose uptake after 4 days by scintillation counting; type: protein assay; how it was run: as §1
[12] = target: T1, Liver X receptor (Homo sapiens); assay: Modulation of LXR in human myotubes assessed as increase of ABCA1 mRNA expression at 10 uM after 4 days by qPCR analysis
[13] = target: T1, Liver X receptor (Homo sapiens); assay: Modulation of LXR in human HepG2 cells assessed as reduction of T0901317-induced lipogenesis using [1-14C]acetate at 1 uM after 24 h by scintillation counting
[14] = target: T1, Liver X receptor (Homo sapiens); assay: Modulation of LXR in human myotubes assessed as increase of ABCA1 mRNA expression at 10 uM after 4 days by qPCR analysis
How it was run: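 Primary human myotubes (satellite cells from abdominal muscle of 6 healthy donors, differentiated 7 days at 5.5 mM glucose, 25 pM insulin) treated with compound or 0.1% DMSO for 4 days. Total RNA reverse-transcribed with hexamer primers; SYBR Green qPCR. ABCA1 normalised to 36B4 and reported as fold change versus DMSO, mean ± SEM, n = 3–11.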

[15] = target: T1, Liver X receptor (Homo sapiens); assay: Modulation of LXR in human myotubes assessed as reduction of T0901317-induced lipogenesis using [1-14C]acetate at 10 uM after 4 days by scintillation counting
[16] = target: T1, Liver X receptor (Homo sapiens); assay: Modulation of LXR in human myotubes assessed as increase of D-[14C(U)]deoxy-D-glucose uptake at 1 uM after 4 days by scintillation counting; type: protein assay; how it was run: as §1
[17] = target: T1, Liver X receptor (Homo sapiens); assay: Modulation of LXR in human myotubes assessed as reduction of lipogenesis using [1-14C]acetate after 4 days by scintillation counting; type: protein assay; how it was run: as §3
[18] = target: T1, Liver X receptor (Homo sapiens); assay: Modulation of LXR in human HepG2 cells assessed as reduction of lipogenesis using [1-14C]acetate at 1 uM after 24 h by scintillation counting

Activity [1] | Activity [2] | Activity [3] | Activity [4] | Activity [5] | Activity [6] | Activity [7] | Activity [8] | Activity [9] | Activity [10] | Activity [11] | Activity [16] | Activity [17] | Activity [18] | Structure (SMILES) | Activity [12] | Activity [13] | Activity [14] | Activity [15]
inactive | inactive | inactive | inactive | inactive | Active | inactive | inactive |  |  |  |  |  |  | CCCCCCN(CCCCCC)S(=O)(=O)c1ccc(COC[C@H](C)[C@@H](O)CCC(C)C)cc1 |  |  |  | 
 | Active |  | Active | Active | Active |  | Active | Active | Active | Dose-dependent effect |  |  |  | COc1ccc2cc(COC[C@H](C)[C@@H](O)CCC(C)C)ccc2c1 |  |  |  | 
 | inactive | Active | inactive | inactive | Active | Active | inactive |  |  | Dose-dependent effect | Active |  |  | CC(C)CC[C@H](O)[C@@H](C)COCc1ccc(S(=O)(=O)N(C)C2CCCCC2)cc1 |  |  |  | 
 |  |  | Active |  | Active |  | Active |  |  | Dose-dependent effect | Active | Dose-dependent effect | Active | CC(C)CC[C@H](O)[C@@H](C)COCc1ccc(S(=O)(=O)N(COCC[Si](C)(C)C)COCC[Si](C)(C)C)cc1 |  |  |  | 

Structure (SMILES) | Activity [1] | Activity [2] | Activity [3] | Activity [4] | Activity [5] | Activity [6] | Activity [7] | Activity [8] | Activity [9] | Activity [10] | Activity [11] | Activity [16] | Activity [17] | Activity [18] | Activity [12] | Activity [13] | Activity [14] | Activity [15]
CC(C)CC[C@H](O)[C@@H](C)[C@H]1CC[C@H]2[C@@H]3CC=C4C[C@@H](O)CC[C@]4(C)[C@H]3CC[C@]12C |  |  | inactive |  |  |  | inactive |  |  |  |  |  |  |  | Active | Active | Active | Active
